Bioassay records: PubChem BioAssay, Broad Institute
Not all results are given here.
PGC1a Ac signal – compounds raising PGC1a acetylation signal, primary screen, PGC1a modulator project, cell-based, U2OS, AlphaScreen, signal-increasing mode. overnight. activation, % at 15.6 µM. 350,000 tested, 0.21% active. AID 651723, 2012;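 active = every replicate reaching activation of at least 50%, whatever the mean replicate activation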;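 also: hits raise the AlphaScreen acetylation signal above neutral controls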
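detection = AlphaScreen lysate read | assay system = U2OS cells expressing flag-PGC1a plus GCN5 | input = 7000 cells/well | dosing = one concentration | times = compound overnight at 37 °C, each detection step 1 h RT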
Of the large screens only hits and unclear results are named; the others gave an inactive call.

O=C(Cc1ccc(Cl)cc1)Nc1ncccn1	none
CCCN(CC)c1ncnc2[nH]ncc12	none
CC(C)NC(=O)Nc1ccc2c(c1)C(=O)N([C@@H](C)CO)C[C@H](C)[C@@H](CN(C)C(=O)CCC(F)(F)F)OCCCC[C@@H](C)O2	none
CC(C)C#Cc1ccc([C@@H]2[C@H]3CN(C(=O)NC4CCCC4)CC(=O)N3[C@H]2CO)cc1	none
Cc1ccc(NC(=S)NNC(=O)c2nn(C)c(C)c2Cl)cc1	none
Cc1noc(C)c1NC(=O)Nc1ccc2c(c1)C(=O)N([C@H](C)CO)C[C@@H](C)[C@@H](CN(C)S(=O)(=O)c1ccc(F)cc1)OCCCC[C@@H](C)O2	none
COc1cc(-c2nnn(CC#N)n2)ccc1OCc1ccccc1	PGC1a Ac signal 212
COc1cccc(N2C(=O)CC(N3CCC(c4nc5ccccc5[nH]4)CC3)C2=O)c1 (stereo unspecified)	PGC1a Ac signal 58
CC1(C)CC(NC(=S)NC(=O)c2cc(Br)ccc2Cl)CC(C)(C)N1	PGC1a Ac signal 226
Oc1ccc2ccccc2c1CN1CCCCC1	PGC1a Ac signal 104
Cc1cc(C)nc(NC(=O)c2c(-c3ccccc3Cl)noc2C)n1	PGC1a Ac signal 77
CC1CCc2sc(C(=O)Nc3nnc(SCc4ccc(F)cc4)s3)cc2C1 (stereo unspecified)	none
COC1=CC(=O)C=C(OC)C1=O	PGC1a Ac signal 107
Fc1ccc(CNC(=S)NCc2ccc(F)cc2)cc1	none
COc1nc(OCCNS(=O)(=O)c2ccc(C)cc2)nc(N(C)C)n1	none
Cc1ccc(NCC(=O)N/N=C\C(Br)=C\c2ccccc2)cc1	PGC1a Ac signal 145
Cc1cccc(S(=O)(=O)N(C)C[C@@H]2OCc3cn(nn3)CCCC(=O)N([C@@H](C)CO)C[C@H]2C)c1	none
COc1cc(CN2C[C@@H]3N[C@H](C2)C3c2ccc(-c3ccccc3C)cc2)cc(OC)c1 (stereo partly specified)	none
N#CCSc1nnc(COc2ccc3ccccc3c2)o1	PGC1a Ac signal 51.8
O=C(COC(=O)c1ccco1)NCc1ccc2c(c1)OCO2	none
Cc1ccc(-c2nc(NC(=O)c3nn(C)cc3[N+](=O)[O-])sc2C)cc1	none
O=C(c1cc2ccccc2o1)N1CC=C(c2ccccc2)CC1	none
COC(=O)C12OCC34C(CC5C(C)=C(O)C(=O)CC5(C)C3C(O)C1O)OC(=O)C(OC(=O)C=C(C)C)C24 (stereo unspecified)	none
CCCCn1c(=O)[nH]c(=O)c2c1nc(-c1ccc(OCCC)c(OCC)c1)n2C	none
O=C(CNc1cccc([N+](=O)[O-])c1)N/N=C/c1ccc([N+](=O)[O-])o1	PGC1a Ac signal 91.5
COc1cc(/C=C2\SC(=O)NC2=O)ccc1Oc1ccc([N+](=O)[O-])cn1	none
O=C(N/N=C/c1ccc2c(c1)OCO2)c1cc(-c2ccc(F)cc2)nc2ccccc12	none
C[C@@H]1CN([C@@H](C)CO)C(=O)CCCn2cc(nn2)CO[C@H]1CN(C)S(=O)(=O)c1ccccc1	none
CCOC(=O)/C(=C\c1cccnc1)C(=O)c1cc(C(C)=O)c(Nc2ccccc2)s1	none
Cc1cccc(NC(=O)CNC(=O)Cn2ncc(Cl)c(Cl)c2=O)c1C	none
CC(=O)c1ccc(N2CCN(c3ccc(S(=O)(=O)NCCCN(C)C)cc3[N+](=O)[O-])CC2)cc1	PGC1a Ac signal 95.2
O=C(N/N=C/C(Br)=C/c1ccccc1)c1n[nH]c2c1CCC2	PGC1a Ac signal 72.4
CC(=O)Cc1nsc(NC(=O)c2cccc(F)c2)n1	none
C[C@H]1CN([C@@H](C)CO)S(=O)(=O)c2ccc(-c3cncnc3)cc2O[C@H]1CN(C)C(=O)CN(C)C	none
CCOC(=O)CCS(=O)(=O)c1nc(-c2ccccc2)cc(C(F)(F)F)n1	none
CSCC(=O)N1CCCC(CO)(Cc2ccccc2C)C1 (stereo unspecified)	none
COc1ccc(/C=N/NC(=O)c2ccc(NC(=O)c3cccc([N+](=O)[O-])c3)cc2)c(OC)c1	none
N#CCc1ccc(NC(=O)/C=C/c2ccc([N+](=O)[O-])o2)cc1	PGC1a Ac signal 299.4
CO[C@H]1CN(C)C(=O)c2ccc(NC(=O)c3ccno3)cc2OC[C@H](C)NC[C@H]1C	none
CCn1c2ccccc2c2cc(/C=N/NC(=O)c3ccccc3)ccc21	none
CC(NC1c2ccccc2-c2ccccc21)c1ccccc1 (stereo unspecified)	none
O=C(CSc1nnc(-c2ccncc2)n1-c1ccc(Cl)cc1)NCc1cccs1	PGC1a Ac signal 80.6
COc1cc(C=C(C(C)=O)C(C)=O)ccc1O	none
Clc1ccc(CSc2nnc(-c3cccnc3)n2Cc2ccco2)c(Cl)c1	PGC1a Ac signal 74
CCCCC(C(=O)O)C(C)CC(=O)Nc1nncs1 (stereo unspecified)	none
C=CC[C@@H](CC(=O)N[C@@H](CO)Cc1ccccc1)C(=O)N[C@@H](COC(=O)[C@@H](CC=C)CC(=O)OC(C)(C)C)Cc1c[nH]c2ccccc12	PGC1a Ac signal 155
C[C@H](NC(=O)C[C@H]1C[C@@H]2c3cc(NC(=O)Nc4ccc(C(F)(F)F)cc4)ccc3O[C@@H]2[C@@H](CO)O1)c1ccccc1	none
CC(C)(C)C(=O)Nc1sc2c(c1-c1nc3ccccc3[nH]1)CCCC2	PGC1a Ac signal 65.2
c1ccc(N2CCN(c3ccccc3)C2c2ccncc2)cc1	none
O=C(COC(=O)c1ccccc1C(=O)c1ccc(Cl)c([N+](=O)[O-])c1)NC1CCCCCC1	PGC1a Ac signal 160
O=C(Cc1ccccc1)N1CC[C@@H]2[C@H]1c1cc(C#Cc3ccccc3)ccc1N[C@@H]2CO	PGC1a Ac signal 64
COCC(=O)N1CC(=O)N2[C@@H](CO)[C@H](c3ccc(-c4ccncc4)cc3)[C@@H]2C1	none
O=C(OCCCN1CCCCC1)c1ccc(O)cc1	none
COc1ccc(CCN2C(=O)CC(C(C)c3ccccc3)C2=O)cc1OC (stereo unspecified)	none
Cc1cc(C)c2c(=O)[nH]n(C3CCCCCC3)c2n1	none
O=S(=O)(c1ccc(N2CCC(c3ccc(Cl)cc3)=N2)cc1)N(CCO)CCO	none
O=C(CN1CCC(n2nnc3cc(F)ccc32)CC1)Nc1ccc2c(c1)CCC2	PGC1a Ac signal 103
COc1ccc(OCC(=O)NNC(=O)c2c(-c3ccccc3Cl)noc2C)cc1	none
NC(=O)c1oc2ccccc2c1NC(=O)C1CC(=O)N(c2ccccc2)C1 (stereo unspecified)	none
CCc1ccc(C(=O)NNC(=O)Cn2c(=O)cnc3ccccc32)cc1	none
OC[C@@H]1CN(Cc2ccccc2)C[C@H](n2cnc3c(NCc4ccc(F)cc4)ncnc32)O1	none
Cc1ccc(-c2n[nH]c(=S)n2/N=C/c2cccn2C)cc1	none
CCOC(=O)C1CN(S(=O)(=O)c2ccc(C)cc2)c2cc(S(=O)(=O)CC)ccc2O1 (stereo unspecified)	PGC1a Ac signal 54
COc1ccc(/C=N/NC(=O)Cn2cnc3ccccc3c2=O)cc1OC	none
O=C(CNc1cccc2ccccc12)N/N=C/C(Br)=C/c1ccccc1	PGC1a Ac signal 213
O=C(NC(=S)Nc1ccc(CN2CCCCC2)cc1)c1cc2ccccc2o1	none
C/C(=N\NC(=O)CN1CCCCC1)c1ccccc1O	none
N#C/C(=C/c1ccc(N2CCCCCC2)o1)c1ccc(F)cc1	PGC1a Ac signal 91
O=C(COc1ccc(Br)cc1)NCCNC(=O)c1cccnc1	none
CCCCCCNC(=O)c1ncn[nH]1	none
O=C(Cc1ccccn1)NCC[C@@H]1CC[C@H](NC(=O)Nc2ccc(C(F)(F)F)cc2)[C@@H](CO)O1	none
CCOC(=O)N1C/C(=C\c2ccccc2)C(=O)/C(=C/c2ccccc2)C1	PGC1a Ac signal 497
